Screens as filed in PubChem BioAssay.
AHR activator: human AHR activation | AHR-responsive luciferase reporter cells, luminescence | activation, % at 5 µM | 320,000 compounds, 2.5% hits | AID 2796; in the data active means activation above about 47%;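 further: 0% = vehicle wells and 100% = reference agonist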
Target sequence (P35869 whole entry, looked up): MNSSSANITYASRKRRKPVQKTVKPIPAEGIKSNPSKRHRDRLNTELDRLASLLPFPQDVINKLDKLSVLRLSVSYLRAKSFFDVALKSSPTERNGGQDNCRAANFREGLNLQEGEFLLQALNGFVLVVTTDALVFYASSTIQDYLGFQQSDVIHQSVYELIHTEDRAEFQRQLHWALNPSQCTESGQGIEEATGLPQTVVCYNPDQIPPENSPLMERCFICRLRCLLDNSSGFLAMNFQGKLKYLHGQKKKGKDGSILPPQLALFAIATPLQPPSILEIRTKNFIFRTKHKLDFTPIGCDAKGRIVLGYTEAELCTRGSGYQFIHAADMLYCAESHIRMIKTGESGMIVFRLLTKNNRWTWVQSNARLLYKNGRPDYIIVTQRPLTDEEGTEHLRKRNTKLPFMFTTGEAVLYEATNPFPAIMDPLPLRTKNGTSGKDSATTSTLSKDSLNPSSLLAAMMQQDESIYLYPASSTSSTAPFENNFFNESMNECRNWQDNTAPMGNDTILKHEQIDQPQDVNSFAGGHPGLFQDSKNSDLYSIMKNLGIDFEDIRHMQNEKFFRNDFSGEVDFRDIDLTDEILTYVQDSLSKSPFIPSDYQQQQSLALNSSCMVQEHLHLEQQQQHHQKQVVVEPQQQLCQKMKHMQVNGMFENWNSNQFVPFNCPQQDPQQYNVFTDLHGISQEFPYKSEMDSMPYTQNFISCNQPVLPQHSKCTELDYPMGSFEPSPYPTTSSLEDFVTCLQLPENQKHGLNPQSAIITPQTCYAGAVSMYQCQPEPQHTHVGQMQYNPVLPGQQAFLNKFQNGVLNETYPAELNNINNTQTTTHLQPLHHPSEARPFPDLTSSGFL
HSF1 inhib: HSF1 inhibition; activity change, negative = inhibition, % at 7.5 µM (by protocol); NIH3T3-HGL HSE-luciferase, MG132-induced, luminescence 8 h; stronger effect = lower value; 300,000 compounds, 0.77% hits;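 active means more than half of replicate wells show activity change below -50%, luminescence cut by over half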;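 further: luciferase reports HSF-1 transcriptional activity via heat shock element; 0% = median of DMSO wells and -100% = zero luminescence signal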
STAT3 activator: STAT3 signaling activation. AID 871. activation (% of control), % at 5.6 µM. U3A cells, IL-6 STAT3-luciferase reporter, luminescence; 100% = signal with IL-6 EC80 alone. 190,000 compounds, 0.91% hits;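 active means activation above the screen-wide mean of compound activation plus 3 SD, cut at about 130% in these data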;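 further: 0% = background luminescence of wells with medium and substrate only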
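system = STAT3-luciferase reporter U3A cells | reagent = IL-6 stimulus at 33 ng/mL final | timing = 1 h compound pre-exposure, 6 h IL-6 stimulation, 37 °C | measured by = luminescence | evaluation = % activation versus median of IL-6-stimulated wells | control set = IL-6-only wells as 100% reference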
PolyA inhibitor: blocks polyadenylation in yeast reporter cells. activity score, % at 12 µM. AID 1875. S. cerevisiae SKY197-pL101 polyadenylation reporter, beta-gal luminescence; efflux-impaired pdr1/pdr3 knockout yeast; score 100 = 6 SD above DMSO. 300,000 compounds, 0.02% hits;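 active means lowest replicate activity score at least 50, where 100 means six control SD above control mean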;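 further: yeast exposed to compound for 9 h at 30 °C; higher score means more reporter readthrough which indicates perturbed polyadenylation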
Hsp70 act: switches on Hsp70 transcription | HeLa Hsp70 promoter luciferase reporter, luminescence; scaled: vehicle 0, proteasome-inhibitor control 100% | activation, % at 10 µM | 200,000 compounds, 0.04% hits;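 active means activation above the mean across all tested compounds plus 3 SD, cutoff set per campaign, cut at about 5.5% in these data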;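 further: 100% = MG132 at 30 µM as the positive control and 0% = DMSO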
PERK inhibitor: blocks human PERK kinase; inhibition, % at 5.6 µM; 220,000 compounds, 0.17% hits; CHO PERK-DD fusion, SEAP luminescence translation reporter; Q9NZJ5; AID 1416;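 active means inhibition above the mean inhibition of all tested compounds plus 3 SD, set separately per screening campaign, cut at about 2.9% in these data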;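 further: PERK kinase domain activated by AP20187 dimerizer at 100 nM; 0% = DMSO with dimerizer and 100% = rapamycin at 8.4 µM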
* hit, by the source's call; · = no result shown. In the library only some 3.6% were active in any assay of this set; here they are far more common.

SMILES	AHR activator	HSF1 inhib	STAT3 activator	PolyA inhibitor	Hsp70 act	PERK inhibitor
N#CCc1nn(-c2ccc(Cl)cc2)c(N)c1C#N	64*	-17	106	12	0	1
COc1ccc(Nc2cc(Nc3ccccc3)ncn2)cc1	20	17	·	-1	·	·
COc1ccc(C2C(C(=O)c3cccs3)=C(O)C(=O)N2CCN2CCOCC2)c(OC)c1 (stereo unspecified)	1	-4	·	20	·	·
O=C(CN(C(=O)c1csnn1)c1cccc(Cl)c1)NCCc1ccccc1	2	-4	·	15	·	·
O=C(NCc1ccccc1Cl)C1CCCN(S(=O)(=O)c2cccc3nonc23)C1 (stereo unspecified)	14	-2	·	12	·	·
CCc1c(C)nc(SCC(=O)c2cccs2)c(C#N)c1C	94*	·	149*	-42	0	-1
COc1cc(C)cc(OC)c1OCC(=O)Nc1cc(C)on1	-2	·	·	·	·	·
COc1ccc2c(c1)c1nnc(SCC(=O)N3C(C)CCCC3C)nc1n2C (stereo unspecified)	50*	-1	95	-15	0	-1
CN(c1ccccc1)S(=O)(=O)c1cccc(C(=O)N2CCN(c3ccccn3)CC2)c1	64*	1	88	6	0	-1
COc1cc(NC(=O)c2cc3cccc(OC)c3o2)cc(C(=O)Nc2cccc(C(F)(F)F)c2)c1	73*	-67*	·	12	·	·
Cc1ccc(NC(=O)c2ccco2)c(NC(=O)c2ccc(Cl)cc2)c1	56*	1	·	16	·	·
CCCS(=O)(=O)N1CCC(C(=O)N2CCC(Cc3ccccc3)CC2)CC1	1	-2	93	7	0	-1
CCOC(=O)CSc1ccc(-c2nc3cc(C)c(C)cc3[nH]2)cn1	14	2	90	-6	0	0
CC(NC(=O)c1ccccc1OC(F)F)c1ccc(-n2ccnc2)cc1 (stereo unspecified)	71*	-2	·	-2	·	·
COc1ccc(C(=O)C[n+]2ccc3ccccc3c2C)cc1	59*	24	·	-11	·	-1
O=C1/C(=C/c2cccnc2)CC/C1=C\c1cccnc1	-1	-6	97	-13	0	0
CCN(CC)C(=O)C1CCCN(c2ccc([N+](=O)[O-])cc2/C=N/NC(=O)c2ccccc2)C1 (stereo unspecified)	1	1	92	3	0	0
O=C1C(Nc2ccccc2)=C/C(=N/S(=O)(=O)c2cccs2)c2ccccc21	15	-94*	136*	-53	0	-1
CCCCN1CC(=O)N2[C@H]3c4ccc(OC)cc4OC[C@@H]3[C@H](C(=O)OCC)[C@]2(C)C1=O	-1	·	·	·	·	·
Cc1ccccc1-n1c(SCc2ccccn2)nc2n[nH]c(C)c2c1=N	66*	-5	85	4	0	-1
CC1(O)c2ccccc2C(=O)N1Cc1ccccc1 (stereo unspecified)	-3	1	97	-10	0	1
CCN(CC)c1ccc(/C=N/NC(=O)Cc2cccs2)cc1	25	-9	102	-1	0	0
Cc1c(C(=O)NCc2ccccn2)oc2ccccc12	59*	13	92	10	0	-1
CC(=O)N(c1ccccc1)c1nc(C)cc(C)c1C#N	18	0	102	-12	0	1
O=C(O)COc1ccccc1/C=N/NC(=O)c1ccc(F)cc1	2	-10	104	37	0	0
SMILES	AHR activator	HSF1 inhib	STAT3 activator	PolyA inhibitor	Hsp70 act	PERK inhibitor
CCN(CC)S(=O)(=O)c1ccc(C)c(NC(=O)CNCCN(C(C)C)C(C)C)c1	1	1	103	-8	0	1
CCOc1ccc(N2CC(C(=O)Nc3cc(C)on3)CC2=O)cc1 (stereo unspecified)	76*	10	104	0	0	0
O=[N+]([O-])c1ccccc1CCc1cnc(Cl)s1	1	-63*	·	13	·	·
C=CCn1c(N)c(C(=O)Nc2ccc(C)cc2)sc1=S	-13	4	89	2	0	0
COc1ccc(-c2nc(-c3ccc(Br)cc3)no2)c(OC)c1	95*	16	105	7	0	0
NS(=O)(=O)c1ccc(N/N=C/c2ccc3c(c2)OCO3)c([N+](=O)[O-])c1	114*	1	100	8	0	1
COC(=O)c1ccc(/C=C/c2c(-c3ccsc3)oc3ccc(N4CCOCC4)cc23)cc1	44	0	·	2	·	·
O=C(Nc1ccc(NC(=O)c2ccco2)c(Cl)c1)c1ccccc1	59*	12	87	-11	0	1
